# Assay outcomes (PubChem BioAssay)
# Only some compounds are listed: those with a hit (about 2.4% of all), similar ones and a draw of the others.
# beta cell repl = inducers of beta-cell replication in MIN6 cells; MIN6 cells proliferation, ATPlite luminescence, 48 h; cells starved in 0.2% serum; 100% = growth in 10% serum; AID 2380; proliferation, % at 10 µM; hit rate 0.29% among 330,000;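 active = compounds whose signal lies at least 3.5 SD above the mean of all wells on their plate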;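 note: 0% = DMSO-treated cells in low-serum medium and 100% = 10% serum control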
# SR-BI DiI-HDL act = activators of SR-BI mediated HDL lipid uptake | CHO ldlA[mSR-BI] cells, DiI-HDL uptake fluorescence, 3 h; 100 = double the neutral-control signal | activation, % at 12.5 µM | hit rate 0.096% among 320,000;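 active = mean replicate activation of at least 60% and every replicate at or above 60%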;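 note: 0% = median plate neutral-control signal and 100% = twice that signal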
#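 material = CHO ldlA[mSR-BI] cells | medium = Ham's F12 with 0.5% BSA, HEPES 25 mM, pH 7.4 | reagent = fluorescent DiI-HDL, 10 µg/mL final | compound dosing = single-point compound dose | incubation = 3 h, 37 °C | measured by = bottom-read fluorescence, 550/595 nm | measure = HDL uptake via cellular fluorescence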
# Insulin prom up = MIN6 insulin promoter up-regulation | MIN6 insulin promoter-GFP reporter, high-content imaging; hits give high values | z-score at 5 µM | hit rate 0.3% among 190,000;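 active = z-score above 3 at 5 µM with at least 500 cells counted in the well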
# Calb FLC = C. albicans growth modulation with fluconazole | AID 1979 | hit rate 0.57% among 300,000 | growth inhibition, % (test concentration not listed) | C. albicans CaCi-2 + fluconazole, Alamar Blue growth, 48 h;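 active = growth inhibition above about 58% in most replicates, limit read from the data, passing the limit was not always enough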;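 note: all wells also contain fluconazole at 8 µg/ml as a sub-toxic cotreatment; 0% = median of DMSO wells and 100% = median of geldanamycin control wells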
# HTR2A ag = agonists of mouse serotonin 5-HT2A receptor (HTR2A); CHO-K1 mHTR2A beta-arrestin complementation, luminescence; percent of 30 µM serotonin response; activation, % at 7.6 µM; hit rate 0.66% among 360,000;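 active = activation above a run cutoff, the mean activation of all tested compounds plus 3 SD, cut at about 14% in these data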;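 note: 0% = plate median of compound wells and 100% = 30 µM serotonin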
# Target sequence (P35363 whole entry, looked up): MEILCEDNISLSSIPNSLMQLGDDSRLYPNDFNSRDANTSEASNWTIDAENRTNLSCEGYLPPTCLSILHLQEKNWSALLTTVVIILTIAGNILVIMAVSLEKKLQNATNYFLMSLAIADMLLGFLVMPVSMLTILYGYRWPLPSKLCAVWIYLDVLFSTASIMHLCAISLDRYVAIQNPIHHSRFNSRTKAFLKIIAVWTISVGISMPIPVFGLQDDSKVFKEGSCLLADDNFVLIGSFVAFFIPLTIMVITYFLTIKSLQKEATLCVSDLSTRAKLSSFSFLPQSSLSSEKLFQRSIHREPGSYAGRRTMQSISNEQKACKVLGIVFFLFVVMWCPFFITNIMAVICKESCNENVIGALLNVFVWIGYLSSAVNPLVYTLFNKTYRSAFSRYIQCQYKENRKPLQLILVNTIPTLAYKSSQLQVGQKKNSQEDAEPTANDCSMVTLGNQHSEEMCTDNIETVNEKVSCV
# SR-BI DiI inh = mouse SR-BI HDL lipid transfer inhibition. hit rate 0.96% among 320,000. inhibition, % at 12.5 µM. AID 488896. ldlA[mSR-BI] CHO cells, DiI-HDL uptake fluorescence, 3 h;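 active = mean replicate inhibition of at least 70% and a set share of replicates each scoring 70 or more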;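 note: 0% = median of neutral control wells and 100% = median of positive control wells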
# An asterisk follows results filed as active; ? = inconclusive; · = not tested or not shown.
SMILES,beta cell repl,SR-BI DiI-HDL act,Insulin prom up,Calb FLC,HTR2A ag,SR-BI DiI inh
CCCC(=O)Nc1ccc(C(=O)Nc2ccc([N+](=O)[O-])cc2OC)cc1,0.4,-77.3,0.47,22.3,-3.6,77.2*
Cc1ccc(NC(=O)COc2ccc(N(C)C(=O)C(C)(C)C)cc2)cc1S(=O)(=O)N1CCCCC1,-6.0,-42.4,·,·,0.9,42.4
O=C(Nc1ccccc1N1CCOCC1)c1ccc(S(=O)(=O)NCc2ccco2)cc1,0.4,-11.2,2.07,108.2*,-2.0,11.2
CCOc1nc(Nc2ccc(OC)c(Cl)c2)nc(N2CCN(c3ccc(OC)cc3)CC2)n1,-2.6,-78.9,-0.67,16.7,11.5,78.9*
O=[N+]([O-])CC(c1ccccc1)P(=O)(c1ccccc1)c1ccccc1 (stereo not given),-0.1,5.3,·,94.4*,1.1,-5.3
CCOC(=O)N1CCC(N2C(=O)c3ccc(C(=O)NCc4ccc(F)cc4)cc3C2=O)CC1,2.4,-29.8,·,·,-4.8,29.8
CCOc1ccc(C(=O)NCC(=O)NCC(c2cccs2)N2CCOCC2)cc1 (stereo not given),6.5,30.9,·,-3.7,2.2,-30.9
O=C(CN1C(=O)/C(=C/c2cccc(Br)c2)SC1=S)N1CCCC1,1.1,2.3,0.24,0.0,-2.3,-2.3
COc1cccc(/C=N/n2c(N)c(S(=O)(=O)c3cccs3)c3nc4ccccc4nc32)c1OC,-6.3,-21.6,-2.48,-0.6,-1.6,21.6
O=C(NC1C2CCCC1CN(C1CC1)C2)c1ccc(Cl)cc1 (stereo not given),-4.0,11.3,·,28.0,2.5,-11.3
O=C(O)COc1ccc(/C=N/NC(=O)c2cn(-c3ccccc3)nc2-c2ccccc2)cc1,0.0,7.6,·,4.8,-7.2,-7.6
COc1ccc(COc2cc(-c3cccc(OC)c3)nc3ccc(NC(=O)c4ccc(OC)cc4)cc23)cc1,-3.8,-72.7,-1.59,-7.2,-2.7,72.7*
CS/C(=C\[N+](=O)[O-])Nc1ccc(Cl)cc1,-3.5,4.2,-0.18,102.2*,2.4,-4.2
COc1ccc(-c2nn(-c3ccccc3)cc2/C=N/NC(=O)c2cccc(S(=O)(=O)Nc3ccccc3Cl)c2)cc1,-5.8,-80.2,-0.39,-1.9,-1.7,80.2*
CCCCNC(=O)/C(C#N)=c1\s/c(=C\c2ccccc2OC(F)F)c(=O)n1CCCOC,0.0,-6.0,4.53*,-8.3,4.3,6.0
CC(O)(CS(=O)(=O)Cc1ccccc1)c1ccccc1 (stereo not given),2.2,12.9,·,-2.1,-0.2,-12.9
COc1ccc(C2CCCCC2SCC(=O)O)cc1OC (stereo not given),·,·,·,·,10.5,·
CCOC(=O)N1CCC(NC(=O)c2cc3c(-c4ccc(OC)c(OC)c4)nn(C)c3s2)CC1,0.0,-42.0,0.42,10.3,-5.6,42.0
O=C(N/N=C/c1c(-c2ccccc2)[nH]c2ccccc12)c1cccnc1,-4.0,-75.2,0.45,10.3,-0.2,75.2*
CCCC(=O)NC(c1ccc(Cl)cc1)c1ccc2cccnc2c1O (stereo not given),-3.2,-9.0,·,108.0*,-3.0,9.0
O=C(O)CN1C(=O)C(=O)N(Cc2ccc(Cl)c(Cl)c2)C1=O,-5.0,·,·,-10.2,-2.4,·
COc1cccc(C(c2nnnn2C2CCCC2)N2CCN(C/C=C/c3ccccc3)CC2)c1OC (stereo not given),·,·,·,·,-6.2,·
CC1(C(=O)N/N=C/c2ccc([N+](=O)[O-])o2)CC1(Br)Br (stereo not given),-4.0,32.6,-1.2,91.5*,-0.3,-32.6
O=C1NC(=O)/C(=C/c2ccc(-c3cc(C(=O)O)ccc3Cl)o2)S1,-3.5,8.7,·,19.7,0.3,-8.7
O=c1cc(CN2CCN(c3ccccc3)CC2)c2ccccc2o1,·,·,·,·,-3.5,·
SMILES,beta cell repl,SR-BI DiI-HDL act,Insulin prom up,Calb FLC,HTR2A ag,SR-BI DiI inh
CN(C)S(=O)(=O)c1ccc(-c2csc(N/N=C/c3ccc(O)cc3)n2)cc1,-6.0,-87.2,?,4.1,0.2,87.2*
O=C(OCn1ncc(Cl)c(Cl)c1=O)c1ccc(C(F)(F)F)cc1,-5.9,-5.3,·,105.7*,5.0,5.3
OCC1(CO)CCCC(CO)(CO)C1O,·,46.3,·,·,10.9,-46.3
CCCCCC(=O)Nc1nc(C)c(-c2csc(Nc3cc(Cl)ccc3OC)n2)s1,-3.0,-79.1,-0.76,-3.4,-8.3,79.1*
CN(CC(=O)Nc1ccccc1Br)C(=O)c1cccc(S(=O)(=O)N2CCc3ccccc32)c1,·,-81.8,·,·,-3.0,81.8*
CCOC(=O)/C(N=Nc1ccc2c(c1)OCO2)=C(\C)O,-2.0,-11.9,0.1,-17.2,-0.1,11.9
CCOC(=O)c1c(-c2ccc(OC)cc2)csc1NC(=O)COc1ccc2c(C)cc(=O)oc2c1,-1.8,-73.5,0.34,25.8,2.1,73.5*
Cc1cccc(NC(=O)COC(=O)CNC(=O)C2CCCCC2)c1,2.2,16.3,0.84,-4.4,1.6,-16.3
Cc1onc(-c2ccccc2Cl)c1C(=O)Nc1sc2c(c1C(N)=O)CCC(C)C2 (stereo not given),-5.4,-73.5,·,?,-6.3,73.5*
COc1ccc(OCC(=O)OCC(=O)NC2CCCCC2C)cc1 (stereo not given),-3.9,7.1,·,·,2.7,-7.1
O=C(N/N=C/c1ccc(F)cc1)c1cccc(NC(=O)c2ccc(F)cc2)c1,-3.4,-72.3,·,5.7,-5.9,72.3*
OCC1=C[C@@H](O)[C@@H]2C=CO[C@@H](O[C@@H]3O[C@H](CO)[C@@H](O)[C@H](O)[C@H]3O)[C@H]12,-1.5,14.5,·,·,10.1,-14.5
COC(=O)CCCn1cc(CN2CC(N3CCN(CCN(C)C)CC3)CS2(=O)=O)nn1 (stereo not given),·,·,·,·,-1.8,·
O=C(NCCc1ccccc1)C1CCCN(S(=O)(=O)c2cnc[nH]2)C1 (stereo not given),2.5,-4.7,0.55,-6.8,-2.5,4.7
CC(C)C(=O)Nc1nnc(NC(=S)Nc2ccccc2)s1,2.7,-5.6,-0.06,1.7,2.9,5.6
O=C(c1[nH]c(C(F)(F)F)nc1-c1ccccc1)N1CCC(Cc2ccccc2)CC1,·,·,·,·,-3.9,·
O=C1NC(=O)/C(=C\c2ccc(Br)o2)S1,-0.5,23.1,·,86.5*,-0.2,-23.1
C=CCn1c(C)cc(C(=O)CSc2nc(N)cc(N)n2)c1C,-1.3,14.1,-0.28,108.5*,10.6,-14.1
O=C(Nc1cccc(NC(=O)c2cccc(F)c2)n1)c1cccc(F)c1,-1.7,-86.9,·,34.4,-4.9,86.9*
CCc1ccc(C2NC(=S)NC3=C2C(=O)CC(C)(C)C3)cc1 (stereo not given),-3.4,-2.3,1.35,2.8,-1.8,2.3
CS(=O)(=O)c1cccc(-c2nnc(NC(=O)c3ccc4ncsc4c3)o2)c1,-1.5,-6.5,·,-1.7,2.9,6.5
CC(C)Nc1nc(NCCOc2ccccc2)c2sccc2n1,·,·,·,·,-2.9,·
Cc1cnc(CN(C)C(=O)C2CCC(=O)N(CCc3ccc(Cl)cc3)C2)[nH]1 (stereo not given),·,·,·,·,-0.5,·
